Changes are numbered by the printed parent chain.
Columns and labels:
wild-type KSI = experiment: Kinetic parameters kcat and KM for steroid substrate; format: biochemical, Pseudomonas putida; details: relative to wild type
Y30F KSI [1] = experiment: as above; format: biochemical, Pseudomonas putida; details: relative to wild type
Y55F KSI [2] = experiment: as above; format: biochemical, Pseudomonas putida; details: relative to wild type
Y115F KSI = target: T1, Y115F KSI (Pseudomonas putida, UniProt P07445, Y119F); experiment: as above; format: biochemical
T1 sequence (P07445 1-131 Y119F): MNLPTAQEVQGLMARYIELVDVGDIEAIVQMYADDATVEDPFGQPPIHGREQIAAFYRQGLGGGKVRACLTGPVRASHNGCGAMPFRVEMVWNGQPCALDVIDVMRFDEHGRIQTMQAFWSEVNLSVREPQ

Y30F/Y55F KSI = experiment: as above; format: biochemical, Pseudomonas putida; details: relative to wild type
Y30F/Y55F/Y115F KSI = target: T2, Y30F/Y55F/Y115F KSI (Pseudomonas putida, UniProt P07445, Y119F/Y32F/Y57F); experiment: as above; format: biochemical
T2 sequence (P07445 1-131 Y32F/Y57F/Y119F): T1 sequence (P07445 1-131 Y119F) with Y32F, Y57F

Y30F KSI [3] = details: ref Kim et al., 2000; cited from earlier work
Y55F KSI [4] = details: ref Kim et al., 2000; cited from earlier work
[5] = in solution; ref Ha et al., 2000; cited from earlier work
D38N KSI = target: T3, D38N KSI (Pseudomonas putida, UniProt P07445, D40N); experiment: KD by quenching of intrinsic tryptophan fluorescence of KSI; format: binding
T3 sequence (P07445 1-131 D40N): T1 sequence (P07445 1-131 Y119F) with D40N, F119Y
In short: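 Mutant KSI was expressed in E. coli BL21(DE3) and purified to a single SDS-PAGE band. Steroid ligand in DMSO was titrated successively into KSI in 10 mM potassium phosphate with 10% DMSO. Intrinsic fluorescence was read at ex 295/em 315 nm and corrected for dilution. KD was fitted to a binding equation using total steroid and KSI concentrations. Mean ± SD of three independent experiments.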

Y30F/D38N KSI = target: T4, Y30F/D38N KSI (Pseudomonas putida, UniProt P07445, D40N/Y32F); experiment: KD by quenching of intrinsic tryptophan fluorescence of KSI; format: binding
T4 sequence (P07445 1-131 Y32F/D40N): T1 sequence (P07445 1-131 Y119F) with Y32F, D40N, F119Y

Y55F/D38N KSI = target: T5, Y55F/D38N KSI (Pseudomonas putida, UniProt P07445, D40N/Y57F); experiment: as above; format: binding
T5 sequence (P07445 1-131 D40N/Y57F): T1 sequence (P07445 1-131 Y119F) with D40N, Y57F, F119Y

Y115F/D38N KSI = target: T6, Y115F/D38N KSI (Pseudomonas putida, UniProt P07445, D40N/Y119F); experiment: as above; format: binding
T6 sequence (P07445 1-131 D40N/Y119F): T1 sequence (P07445 1-131 Y119F) with D40N

Y30F/Y55F/D38N KSI = target: T7, Y30F/Y55F/D38N KSI (Pseudomonas putida, UniProt P07445, D40N/Y32F/Y57F); experiment: as above; format: binding
T7 sequence (P07445 1-131 Y32F/D40N/Y57F): T1 sequence (P07445 1-131 Y119F) with Y32F, D40N, Y57F, F119Y

Y30F/Y55F/Y115F/D38N KSI [6] = target: T8, Y30F/Y55F/Y115F/D38N KSI (Pseudomonas putida, UniProt P07445, D40N/Y119F/Y32F/Y57F); experiment: as above; format: binding
T8 sequence (P07445 1-131 Y32F/D40N/Y57F/Y119F): T1 sequence (P07445 1-131 Y119F) with Y32F, D40N, Y57F

Y30F/Y55F/Y115F/D38N KSI [7] = experiment: as above; format: binding, Pseudomonas putida; details: relative to D38N KSI
[8] = 34 mM potassium phosphate, pH 7.0, 2.5 mM EDTA, 3.3 % methanol, 298 K

C[C@]12CCC(=O)CC1=CC[C@@H]1[C@@H]2CC[C@]2(C)C(=O)CC[C@@H]12 [5-AND, 5-androstene-3,17-dione]
Relative kcat (wild-type KSI): 1
Relative kcat (Y30F KSI [1]): 0.84
Relative kcat (Y55F KSI [2]): 0.17
Km (Y115F KSI; [8]): 41.7 ± 2 µM
kcat (Y115F KSI; [8]): (14.5 ± 0.4) × 10^3 s^−1
Relative kcat (Y115F KSI; relative to wild type): 0.68
Relative kcat (Y30F/Y55F KSI): 0.50
Km (Y30F/Y55F/Y115F KSI; [8]): 77.3 ± 5.6 µM
kcat (Y30F/Y55F/Y115F KSI; [8]): (12.2 ± 0.2) × 10^3 s^−1
Relative kcat (Y30F/Y55F/Y115F KSI; relative to wild type): 0.57
factor of decrease in kcat relative to the wild-type KSI (Y30F KSI [3]): 1.2
factor of decrease in kcat relative to the wild-type KSI (Y55F KSI [4]): 6
pKa of the C4 proton [5]: 12.7

C[C@]12CCc3c(ccc4cc(O)ccc34)[C@@H]1CCC2=O [equilenin]
Kd (D38N KSI): 31 nM
Kd (Y30F/D38N KSI): 70 nM
Kd (Y55F/D38N KSI): 80 nM
Kd (Y115F/D38N KSI): 70 nM
Kd (Y30F/Y55F/D38N KSI): 250 nM
Kd (Y30F/Y55F/Y115F/D38N KSI [6]): 340 nM
decrease in binding energy (Y30F/Y55F/Y115F/D38N KSI [7]): 1.3 to 1.4 kcal/mol
factor by which affinity is lower than that of D38N KSI (Y30F/Y55F/Y115F/D38N KSI [7]): 9.1–11

C[C@]12CC[C@@H]3c4ccc(O)cc4CC[C@H]3[C@@H]1CCC2=O [estrone]
Kd (D38N KSI): 110 nM
decrease in binding energy (Y30F/Y55F/Y115F/D38N KSI [7]): 1.3 to 1.4 kcal/mol
factor by which affinity is lower than that of D38N KSI (Y30F/Y55F/Y115F/D38N KSI [7]): 9.1–11

Source: paper PMC4443282 (Molecules and Cells, 2015)
